Values belong to the compound of their own block, whether it stands above or below them.
Key:
Ku70/80 = Ku70/80 (Homo sapiens, UniProt P12956+P13010); test: Electrophoretic mobility shift assay; format: binding
Procedure, shortened: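 Purified Ku pre-incubated with varying concentrations of test compound, then added to 5′-[32P]-labeled 30-bp duplex DNA made by annealing a labeled strand to its complement. Incubated 30 min at 25°C, resolved on a 6% non-denaturing polyacrylamide gel, then phosphorimaged and quantified. Triplicate titrations, IC50 from fitted binding curves.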

DNA-PK = DNA-PK (Homo sapiens, UniProt P12956+P13010); test: DNA-PK phosphoryl-transferase kinase assay with p53 peptide substrate; format: biochemical
Sequence of DNA-PK (P12956 whole entry): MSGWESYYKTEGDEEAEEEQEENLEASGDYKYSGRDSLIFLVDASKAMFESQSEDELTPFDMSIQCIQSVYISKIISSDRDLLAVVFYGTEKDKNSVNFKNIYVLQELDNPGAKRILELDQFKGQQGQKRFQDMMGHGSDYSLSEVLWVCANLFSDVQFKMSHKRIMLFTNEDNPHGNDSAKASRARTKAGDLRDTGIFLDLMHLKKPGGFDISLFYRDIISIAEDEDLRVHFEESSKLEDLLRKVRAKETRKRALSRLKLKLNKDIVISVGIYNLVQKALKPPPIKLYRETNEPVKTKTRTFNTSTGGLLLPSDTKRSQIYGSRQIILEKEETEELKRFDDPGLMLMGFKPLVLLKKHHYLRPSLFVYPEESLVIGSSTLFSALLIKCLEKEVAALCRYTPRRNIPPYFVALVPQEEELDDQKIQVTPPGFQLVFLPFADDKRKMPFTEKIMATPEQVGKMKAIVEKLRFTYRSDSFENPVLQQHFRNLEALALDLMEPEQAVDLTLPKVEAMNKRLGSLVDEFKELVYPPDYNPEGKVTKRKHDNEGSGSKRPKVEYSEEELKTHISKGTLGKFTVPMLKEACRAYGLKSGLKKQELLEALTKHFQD
Sequence of DNA-PK (P13010 whole entry): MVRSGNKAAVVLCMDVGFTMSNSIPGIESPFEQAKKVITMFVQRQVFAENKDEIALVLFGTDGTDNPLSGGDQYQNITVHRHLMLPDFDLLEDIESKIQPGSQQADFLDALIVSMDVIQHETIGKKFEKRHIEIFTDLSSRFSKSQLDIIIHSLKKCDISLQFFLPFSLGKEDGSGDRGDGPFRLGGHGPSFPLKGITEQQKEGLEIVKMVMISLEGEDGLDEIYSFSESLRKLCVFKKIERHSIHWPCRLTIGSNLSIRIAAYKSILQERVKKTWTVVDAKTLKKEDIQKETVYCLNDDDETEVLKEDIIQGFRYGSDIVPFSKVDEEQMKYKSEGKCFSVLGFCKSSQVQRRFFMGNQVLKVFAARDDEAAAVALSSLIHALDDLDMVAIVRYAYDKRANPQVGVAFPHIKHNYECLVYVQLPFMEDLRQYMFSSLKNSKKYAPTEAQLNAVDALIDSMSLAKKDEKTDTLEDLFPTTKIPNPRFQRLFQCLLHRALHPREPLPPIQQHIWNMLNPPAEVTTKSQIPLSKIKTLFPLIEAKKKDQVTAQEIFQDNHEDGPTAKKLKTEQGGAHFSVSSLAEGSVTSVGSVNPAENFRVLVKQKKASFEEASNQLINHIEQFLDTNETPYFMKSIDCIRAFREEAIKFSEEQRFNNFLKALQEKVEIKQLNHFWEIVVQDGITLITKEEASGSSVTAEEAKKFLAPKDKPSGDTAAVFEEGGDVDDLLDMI
Procedure, shortened: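 DNA-PKcs purified from HeLa or HEK 293 cells and combined with Ku; test compound pre-incubated with the enzyme 15 min. Reaction started with ATP, unlabeled 30-bp duplex DNA and synthetic p53-based peptide. [32P] transfer run at 37°C for 15 min, stopped with 30% acetic acid, spotted on P81 filters and washed. Read by phosphorimaging. Triplicate titrations, IC50 from fitted binding curves.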

[1] = tested on: Ku80-wt mouse embryo fibroblasts (MEF); test: CCK-8 cell viability, wild type MEF; format: cell-based; details: 20 μM
Procedure, shortened: (§1)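 Ku80-wt and Ku80-null MEFs in RPMI with 10% FBS, 5 × 10^3 per well, grown 24 h before treatment. Exposed 48 h in Opti-MEM to vehicle or 20 μM test compound, concurrently with indicated bleomycin concentrations (or compound alone), 1% DMSO constant. CCK-8 about 2 h, A450 read; percent viability relative to vehicle controls. Mean and SEM of triplicates.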

[2] = tested on: Ku80-null mouse embryo fibroblasts (MEF); test: CCK-8 cell viability, Ku80-null MEF; format: cell-based
Procedure, shortened: as §1

Solubility and stability = format: physicochemical
H460 cells [3] = test: CCK-8 cell viability with etoposide; format: cell-based; details: 20 μM, 48 h
Procedure, shortened: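 H460 cells in RPMI with 10% FBS, plated at 5 × 10^3 per well and grown 24 h. Treated 48 h in Opti-MEM with 20 μM test compound or vehicle plus indicated etoposide concentrations, DMSO held at 1%. CCK-8 added for about 2 h, then A450 read; percent viability taken relative to vehicle-treated controls. Mean and SEM of triplicates.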

Ku protein = Ku protein (Homo sapiens, UniProt P12956+P13010); test: Thermal-shift assay; format: binding
Sequence of Ku protein (P12956 whole entry): as the sequence (P12956 whole entry) above
Sequence of Ku protein (P13010 whole entry): as the sequence (P13010 whole entry) above
Procedure, shortened: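 Purified Ku70/80 (baculovirus-infected Sf9 cells) mixed with DMSO vehicle or a fixed test-compound concentration, then split into aliquots. Aliquots heated 3 min at a range of temperatures, cooled to 4 °C and spun at 12,000 × g for 20 min. Soluble Ku70 detected by SDS-PAGE western blot with chemiluminescence. Band intensities normalised to the 40 °C point, fit to a 4-parameter sigmoid, giving T1/2.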

MELK kinase = MELK kinase (Homo sapiens, UniProt Q14680); test: Kinase screen; format: biochemical; details: 2.5 μM
Sequence of MELK kinase (Q14680 whole entry): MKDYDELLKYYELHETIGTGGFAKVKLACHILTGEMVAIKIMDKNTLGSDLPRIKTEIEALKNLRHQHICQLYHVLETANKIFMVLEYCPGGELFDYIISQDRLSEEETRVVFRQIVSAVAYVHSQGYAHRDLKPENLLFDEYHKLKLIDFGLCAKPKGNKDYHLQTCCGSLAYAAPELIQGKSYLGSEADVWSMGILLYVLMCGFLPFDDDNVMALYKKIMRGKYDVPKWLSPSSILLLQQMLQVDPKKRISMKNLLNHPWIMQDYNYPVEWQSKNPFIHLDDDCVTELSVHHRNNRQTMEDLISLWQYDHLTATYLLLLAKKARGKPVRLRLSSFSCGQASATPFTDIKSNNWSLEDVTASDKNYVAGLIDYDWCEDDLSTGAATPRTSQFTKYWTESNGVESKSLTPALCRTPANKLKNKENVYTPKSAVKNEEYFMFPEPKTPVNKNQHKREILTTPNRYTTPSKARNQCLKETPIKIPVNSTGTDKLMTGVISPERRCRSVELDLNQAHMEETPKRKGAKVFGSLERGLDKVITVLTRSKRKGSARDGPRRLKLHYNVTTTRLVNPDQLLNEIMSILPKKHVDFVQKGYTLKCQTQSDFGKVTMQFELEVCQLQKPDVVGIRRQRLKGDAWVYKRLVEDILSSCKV
Procedure, shortened: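 Panel of 24 kinases, each with its own substrate, run in triplicate with or without 2.5 μM test compound using ADP-Glo. After ATP depletion, generated ADP was read by coupled luciferase luminescence. Percent activity remaining, or inhibition, calculated relative to DMSO vehicle controls.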

[4] = tested on: DNA-PKcs p-S2056 in H460 cells; test: Immunofluorescence of DNA-PKcs p-S2056 after Bleomycin; format: cell-based; details: 20 μM, concurrent or 1-2 h pre-incubation, 10 μM Bleomycin 1 h
Procedure, shortened: (§2)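 H460 cells on coverslips overnight, then 10 μM bleomycin for 1 h at 37 °C with 20 μM test compound, given concurrently or after 1 or 2 h preincubation; controls in 1% DMSO. Fixed in 4% PFA, permeabilised in 0.1% Triton, blocked. Stained with anti-p-DNA-PKcs S2056 and anti-γH2AX S139 (1:200, overnight 4 °C), plus DAPI. Fiji scored p-S2056 intensity and γH2AX foci over 200 cells; median, unpaired t-test.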

γ-H2AX in H460 cells = test: Immunofluorescence of γ-H2AX after Bleomycin; format: cell-based; details: 20 μM, 10 μM Bleomycin 1 h
Procedure, shortened: as §2

H460 cells [5] = test: CRISPR/Cas9 HDR-mediated gene insertion at EMX1; format: cell-based; details: 20 μM
Procedure, shortened: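 Donor carrying GFP and a puromycin-resistance gene, flanked by 800 bp homology arms to an EMX1 CRISPR cut site, co-transfected into H460 cells with EMX1 gRNA and Cas9 plasmids, with vehicle or 20 μM test compound. Junctional PCR on genomic DNA scored precise homologous integration among puromycin-resistant clones.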

Sequence of Ku70/80 (P12956 whole entry): as the sequence (P12956 whole entry) above
Sequence of Ku70/80 (P13010 whole entry): as the sequence (P13010 whole entry) above

Compound: COc1cccc(NC(=O)c2cc(-c3ccc(/C=C4\C(=O)N(c5cccc(C(=O)O)c5)N=C4C)o3)ccc2Cl)c1 [compound 68]
fold increase in Ku–DNA binding inhibitory activity (Ku70/80; on incorporation of 3-methoxyphenyl amide into X80): 4 fold | IC50 (DNA-PK): 3120 ± 700 nM | sensitivity to Bleomycin induced by compound, wild type cells ([1]; concurrent 48 h with Bleomycin): increased sensitivity | reduction in survival, single agent ([1]; preliminary single agent experiments): < 10% | sensitivity to Bleomycin induced by compound, Ku80-null cells ([2]; 20 μM, concurrent 48 h with Bleomycin): no significant increase in sensitivity | solubility compared to 5102 and 5135 (Solubility and stability): significant increase in solubility

IC50 (Ku70/80): 3720 ± 1500 nM | IC50 (DNA-PK): 500 ± 30 nM
Compound: COc1cccc(NC(=O)c2cc(-c3ccc(CC4C(=O)N(c5cccc(C(=O)O)c5)N=C4C)o3)ccc2Cl)c1 (stereo not drawn) [compound 149]

IC50 (Ku70/80): 2660 ± 300 nM | IC50 (DNA-PK): 110 ± 20 nM
Compound: COc1cccc(NC(=O)c2cc(-c3ccc(CC4C(=O)N(c5cccc(C(=O)O)c5)N=C4C(F)(F)F)o3)ccc2Cl)c1 (stereo not drawn) [compound 322]
sensitization to etoposide (H460 cells [3]): Sensitization to etoposide

IC50 (Ku70/80): 1990 ± 900 nM | IC50 (DNA-PK): 240 ± 15 nM | shift in Tm of Ku (Ku protein; vs vehicle Tm of 50°C): 6 °C | Tm of Ku (Ku protein; with compound): 56 °C | inhibition of MELK kinase (MELK kinase): moderate inhibition
Compound: COc1cccc(NC(=O)c2cc(-c3ccc(CC4C(=O)N(c5cccc(-c6nnn[nH]6)c5)N=C4C)o3)ccc2Cl)c1 (stereo not drawn) [compound 245]
DNA-PKcs Ser 2056 phosphorylation in cells [4]: reduced Ser 2056 phosphorylation | γ-H2AX (DDR) (γ-H2AX in H460 cells): inhibition of the DDR | Insertion efficiency (%) (H460 cells [5]): 80%

Compound: Bleomycin [reference compound]
increased sensitivity of Ku80-null cells compared to wt MEFs ([2]; 48 h, CCK-8): ~6 fold

impact on Ku–DNA binding activity (Ku70/80): no impact
Compound: O=c1cc(N2CCOCC2)oc2c(-c3cccc4c3sc3ccccc34)cccc12 [NU7441, reference compound]
